Test results published in ChEMBL document CHEMBL1124774, “Synthesis and biological activity of some derivatives of rifamycin P” (1990).
Values after ≈ are worked out from the molar mass of the structure shown.

How the values were obtained:
Escherichia coli = test: In vitro antibacterial activity of compound against Escherichia coli SKF 12140; assay type: functional
Klebsiella pneumoniae = test: In vitro antibacterial activity of compound against Klebsiella pneumoniae ISM; assay type: functional
Mycobacterium avium [1] = test: 50% inhibition of the 20 Mycobacterium (MAC) avium complex clinical isolates; assay type: functional
Procedure, shortened: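 Agar-dilution MICs, 2-fold dilutions over 128-0.0001 μg/mL, on Middlebrook 7H10 agar with 2% glycerol and 10% OADC. Organisms from Loevenstein-Jensen slants were grown in 7H9 broth with 0.5% Tween and 10% OADC, adjusted to McFarland no. 1, and spotted with a multipoint inoculator. Plates were sealed and incubated at 22, 30 or 37 °C for 4-20 days depending on strain.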

Neisseria gonorrhoeae = test: In vitro antibacterial activity of compound against Neisseria gonorrhoeae ISM 68/126; assay type: functional
Pseudomonas aeruginosa = test: In vitro antibacterial activity of compound against Pseudomonas aeruginosa ATCC 10145; assay type: functional
Procedure, shortened: (§1)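 Twofold microdilution MIC in Iso-Sensitest broth over 128-0.0001 µg/mL. Inoculum was 10^4 cfu/mL, with incubation at 37 °C for 18-24 h.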

Proteus vulgaris = test: In vitro antibacterial activity of compound against Proteus vulgaris X19H ATCC 881; assay type: functional
[2] = system: Staphylococcus epidermidis; test: In vitro antibacterial activity of compound against Staphylococcus epidermidis ATCC 12228; assay type: functional; procedure, shortened: as §1
Streptococcus pyogenes [3] = test: Inhibitory concentration of compound against Streptococcus pyogenus septicemia in the mouse, administarted in OS route; assay type: functional
Procedure, shortened: (§2)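 Male and female CD1 mice (18-22 g) were infected ip with S. pyogenes C203, with the challenge set so untreated mice died within 48 h. Groups of five received a single treatment immediately after infection. ED50 was calculated from the percentage surviving at each dose on day 10.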

Streptococcus pyogenes [4] = test: Inhibitory concentration of compound against Streptococcus pyogenus septicemia in the mouse, administarted in subcutaneous route; assay type: functional; settings: sc; procedure, shortened: as §2
Streptococcus pyogenes [5] = test: Minimum inhibitory concentration of compound against Streptococcus pyogenus septicemia in the mouse; assay type: functional
Streptococcus pyogenes [6] = test: In vitro antibacterial activity of compound against Streptococcus pyogenes C 203 SKF 13400; assay type: functional
Procedure, shortened: (§3)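 Streptococcal MICs were run by twofold microdilution in Todd-Hewitt broth over 128-0.0001 µg/mL. Inoculum was 10^4 cfu/mL, with incubation at 37 °C for 18-24 h.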

Staphylococcus aureus [7] = test: In vitro antibacterial activity of compound against Staphylococcus aureus Tour L 165; assay type: functional; procedure, shortened: as §1
Streptococcus pneumoniae = test: In vitro antibacterial activity of compound against Streptococcus pneumoniae UC 41; assay type: functional; procedure, shortened: as §3
Enterococcus faecalis = test: In vitro antibacterial activity of compound against Streptococcus faecalis ATCC 7080.; assay type: functional; procedure, shortened: as §1
Haemophilus influenzae = test: In vitro antibacterial activity of compound against Haemophilus influenzae ATCC 19418; assay type: functional
Mycobacterium avium [8] = test: 90% inhibition of the 20 Mycobacterium avium complex (MAC) clinical isolates
Mycobacterium avium [9] = test: Minimum inhibitory concentration of compound against 20 Mycobacterium avium complex (MAC) clinical isolates
[10] = system: Mycobacterium tuberculosis; test: In vitro antibacterial activity of compound against Mycobacterium tuberculosis H37Rv ATCC 9660; assay type: functional
Staphylococcus aureus [11] = test: Activity in the murine model (subcutaneous route) of Staphylococcus aureus tour septicemia; assay type: functional; settings: sc
Procedure, shortened: (§4)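 Male and female CD1 mice (18-22 g) were infected ip with S. aureus Tour. The challenge was set so untreated mice died within 48 h. Groups were five mice, dosed once daily for 3 days starting immediately after infection. ED50 was calculated on day 10 from the percentage surviving at each dose.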

Staphylococcus aureus [12] = test: Activity in the murine model (OS route) of Staphylococcus aureus tour septicemia; assay type: functional; procedure, shortened: as §4

Compound | MIC (Escherichia coli) | MIC (Klebsiella pneumoniae) | MIC50 (Mycobacterium avium [1]) | MIC (Neisseria gonorrhoeae) | MIC (Pseudomonas aeruginosa) | MIC (Proteus vulgaris) | MIC [2] | ED50 (Streptococcus pyogenes [3]) | ED50 (Streptococcus pyogenes [4]) | MIC (Streptococcus pyogenes [5]) | MIC (Streptococcus pyogenes [6]) | MIC (Staphylococcus aureus [7]) | MIC (Streptococcus pneumoniae) | MIC (Enterococcus faecalis) | MIC (Haemophilus influenzae) | MIC90 (Mycobacterium avium [8]) | MIC (Mycobacterium avium [9]) | MIC [10] | ED50 (Staphylococcus aureus [11]) | ED50 (Staphylococcus aureus [12])
CCCCNc1nc2c(s1)c1c(O)c3c(O)c(C)c4c(c32)C(=O)C(C)(O/C=C/C(OC)C(C)C(OC(C)=O)C(C)C(O)C(C)C(O)C(C)/C=C/C=C(/C)C(=O)N1)O4 (stereo not drawn) | 16 µg/mL (≈ 19.8 µM) | 64 µg/mL (≈ 79 µM) | 32 µg/mL (≈ 39.5 µM) | 0.125 µg/mL (≈ 0.154 µM) | 8 µg/mL (≈ 9.88 µM) | 16 µg/mL (≈ 19.8 µM) | 0.016 µg/mL (≈ 0.0198 µM) | > 10 mg/kg | 6.6 mg/kg | 0.063 µg/mL (≈ 0.0778 µM) | 0.063 µg/mL (≈ 0.0778 µM) | 0.032 µg/mL (≈ 0.0395 µM) | 0.063 µg/mL (≈ 0.0778 µM) | 1 µg/mL (≈ 1.23 µM) | 0.125 µg/mL (≈ 0.154 µM) | 64 µg/mL (≈ 79 µM) | 2 µg/mL (≈ 2.47 µM) | – | – | –
COC1/C=C/OC2(C)Oc3c(C)c(O)c4c(O)c(c5sc(N6CCN(C)CC6)nc5c4c3C2=O)NC(=O)/C(C)=C\C=C\C(C)C(O)C(C)C(O)C(C)C(O)C1C (stereo not drawn) | 8 µg/mL (≈ 10.1 µM) | 16 µg/mL (≈ 20.1 µM) | – | 1 µg/mL (≈ 1.26 µM) | 16 µg/mL (≈ 20.1 µM) | 8 µg/mL (≈ 10.1 µM) | 0.125 µg/mL (≈ 0.157 µM) | – | – | – | 0.063 µg/mL (≈ 0.0792 µM) | 0.008 µg/mL (≈ 0.0101 µM) | 0.063 µg/mL (≈ 0.0792 µM) | 1 µg/mL (≈ 1.26 µM) | 0.125 µg/mL (≈ 0.157 µM) | – | – | 1 µg/mL (≈ 1.26 µM) | 10 mg/kg | –
CCNc1nc2c(s1)c1c(O)c3c(O)c(C)c4c(c32)C(=O)C(C)(O/C=C/C(OC)C(C)C(OC(C)=O)C(C)C(O)C(C)C(O)C(C)/C=C/C=C(/C)C(=O)N1)O4 (stereo not drawn) | 16 µg/mL (≈ 20.5 µM) | 32 µg/mL (≈ 40.9 µM) | 32 µg/mL (≈ 40.9 µM) | 0.125 µg/mL (≈ 0.16 µM) | 4 µg/mL (≈ 5.12 µM) | 8 µg/mL (≈ 10.2 µM) | 0.032 µg/mL (≈ 0.0409 µM) | > 4 mg/kg | – | 0.063 µg/mL (≈ 0.0806 µM) | 0.063 µg/mL (≈ 0.0806 µM) | 0.063 µg/mL (≈ 0.0806 µM) | 0.063 µg/mL (≈ 0.0806 µM) | 1 µg/mL (≈ 1.28 µM) | 0.125 µg/mL (≈ 0.16 µM) | 64 µg/mL (≈ 81.8 µM) | 8 µg/mL (≈ 10.2 µM) | 0.125 µg/mL (≈ 0.16 µM) | – | –
COC1/C=C/OC2(C)Oc3c(C)c(O)c4c(O)c(c5sc(N6CCN(C)CC6)nc5c4c3C2=O)NC(=O)/C(C)=C\C=C\C(C)C(O)C(C)C(O)C(C)C(OC(C)=O)C1C (stereo not drawn) | 2 µg/mL (≈ 2.39 µM) | 16 µg/mL (≈ 19.1 µM) | 64 µg/mL (≈ 76.5 µM) | 16 µg/mL (≈ 19.1 µM) | 8 µg/mL (≈ 9.56 µM) | 32 µg/mL (≈ 38.2 µM) | 0.063 µg/mL (≈ 0.0753 µM) | – | – | – | 0.032 µg/mL (≈ 0.0382 µM) | 0.004 µg/mL (≈ 0.00478 µM) | 0.125 µg/mL (≈ 0.149 µM) | 0.032 µg/mL (≈ 0.0382 µM) | 0.5 µg/mL (≈ 0.597 µM) | 64 µg/mL (≈ 76.5 µM) | 16 µg/mL (≈ 19.1 µM) | 2 µg/mL (≈ 2.39 µM) | – | –
COC1/C=C/OC2(C)Oc3c(C)c(O)c4c(O)c(c5sc(N6CCN(c7ccccc7)CC6)nc5c4c3C2=O)NC(=O)/C(C)=C\C=C\C(C)C(O)C(C)C(O)C(C)C(OC(C)=O)C1C (stereo not drawn) | 4 µg/mL (≈ 4.45 µM) | > 128 µg/mL | – | 0.125 µg/mL (≈ 0.139 µM) | 8 µg/mL (≈ 8.9 µM) | 16 µg/mL (≈ 17.8 µM) | 0.032 µg/mL (≈ 0.0356 µM) | – | – | – | 0.032 µg/mL (≈ 0.0356 µM) | 0.008 µg/mL (≈ 0.0089 µM) | 0.004 µg/mL (≈ 0.00445 µM) | 1 µg/mL (≈ 1.11 µM) | 0.125 µg/mL (≈ 0.139 µM) | – | – | 1 µg/mL (≈ 1.11 µM) | – | –
COC1/C=C/OC2(C)Oc3c(C)c(O)c4c(O)c(c5sc(N6CCN(CCO)CC6)nc5c4c3C2=O)NC(=O)/C(C)=C\C=C\C(C)C(O)C(C)C(O)C(C)C(OC(C)=O)C1C (stereo not drawn) | 8 µg/mL (≈ 9.23 µM) | 32 µg/mL (≈ 36.9 µM) | – | 0.125 µg/mL (≈ 0.144 µM) | 16 µg/mL (≈ 18.5 µM) | 16 µg/mL (≈ 18.5 µM) | 0.125 µg/mL (≈ 0.144 µM) | – | – | – | 0.016 µg/mL (≈ 0.0185 µM) | 0.016 µg/mL (≈ 0.0185 µM) | 0.008 µg/mL (≈ 0.00923 µM) | 4 µg/mL (≈ 4.61 µM) | 0.125 µg/mL (≈ 0.144 µM) | – | – | 1 µg/mL (≈ 1.15 µM) | – | > 20 mg/kg
CCCCN(CCCC)c1nc2c(s1)c1c(O)c3c(O)c(C)c4c(c32)C(=O)C(C)(O/C=C/C(OC)C(C)C(OC(C)=O)C(C)C(O)C(C)C(O)C(C)/C=C/C=C(/C)C(=O)N1)O4 (stereo not drawn) | > 128 µg/mL | > 128 µg/mL | 1 µg/mL (≈ 1.15 µM) | 2 µg/mL (≈ 2.31 µM) | > 128 µg/mL | > 128 µg/mL | 0.125 µg/mL (≈ 0.144 µM) | 1.23 mg/kg | 1.62 mg/kg | 0.125 µg/mL (≈ 0.144 µM) | 0.125 µg/mL (≈ 0.144 µM) | 0.063 µg/mL (≈ 0.0727 µM) | 0.063 µg/mL (≈ 0.0727 µM) | 4 µg/mL (≈ 4.62 µM) | 1 µg/mL (≈ 1.15 µM) | 2 µg/mL (≈ 2.31 µM) | 0.25 µg/mL (≈ 0.289 µM) | – | – | –
CCOC(=O)N1CCN(c2nc3c(s2)c2c(O)c4c(O)c(C)c5c(c43)C(=O)C(C)(O/C=C/C(OC)C(C)C(OC(C)=O)C(C)C(O)C(C)C(O)C(C)/C=C/C=C(/C)C(=O)N2)O5)CC1 (stereo not drawn) | 16 µg/mL (≈ 17.9 µM) | 32 µg/mL (≈ 35.8 µM) | – | 0.125 µg/mL (≈ 0.14 µM) | 32 µg/mL (≈ 35.8 µM) | 16 µg/mL (≈ 17.9 µM) | 0.063 µg/mL (≈ 0.0704 µM) | – | – | – | 0.063 µg/mL (≈ 0.0704 µM) | 0.063 µg/mL (≈ 0.0704 µM) | 0.063 µg/mL (≈ 0.0704 µM) | 4 µg/mL (≈ 4.47 µM) | 0.125 µg/mL (≈ 0.14 µM) | – | – | 2 µg/mL (≈ 2.23 µM) | – | –
COC1/C=C/OC2(C)Oc3c(C)c(O)c4c(O)c(c5sc(N6CCOCC6)nc5c4c3C2=O)NC(=O)/C(C)=C\C=C\C(C)C(O)C(C)C(O)C(C)C(OC(C)=O)C1C (stereo not drawn) | 16 µg/mL (≈ 19.4 µM) | 32 µg/mL (≈ 38.8 µM) | 32 µg/mL (≈ 38.8 µM) | 0.125 µg/mL (≈ 0.152 µM) | 16 µg/mL (≈ 19.4 µM) | 8 µg/mL (≈ 9.71 µM) | 0.063 µg/mL (≈ 0.0765 µM) | – | – | – | 0.032 µg/mL (≈ 0.0388 µM) | 0.002 µg/mL (≈ 0.00243 µM) | 0.016 µg/mL (≈ 0.0194 µM) | 1 µg/mL (≈ 1.21 µM) | 0.5 µg/mL (≈ 0.607 µM) | 128 µg/mL (≈ 155 µM) | > 16 µg/mL | 2 µg/mL (≈ 2.43 µM) | – | –
COC1/C=C/OC2(C)Oc3c(C)c(O)c4c(O)c(c5sc(N6CCN(C(=O)OCc7ccccc7)CC6)nc5c4c3C2=O)NC(=O)/C(C)=C\C=C\C(C)C(O)C(C)C(O)C(C)C(OC(C)=O)C1C (stereo not drawn) | > 128 µg/mL | > 128 µg/mL | – | 0.125 µg/mL (≈ 0.131 µM) | 32 µg/mL (≈ 33.4 µM) | 64 µg/mL (≈ 66.9 µM) | 0.032 µg/mL (≈ 0.0334 µM) | – | – | – | 0.125 µg/mL (≈ 0.131 µM) | 0.063 µg/mL (≈ 0.0658 µM) | 0.063 µg/mL (≈ 0.0658 µM) | 2 µg/mL (≈ 2.09 µM) | 0.125 µg/mL (≈ 0.131 µM) | – | – | 0.5 µg/mL (≈ 0.522 µM) | – | –
